Test: Toxicity liver stage against HepG2, at 10uM
Type: cell-based
Parameters: test concentration 10 uM, cell line HepG2-A16-CD81EGFP
Conditions: human, HepG2-A16-CD81EGFP cells; read-out: INHIBITION
Outline: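 Uninfected HepG2-A16-CD81EGFP cells, 3 × 10^3 per well, 1536-well, plated on prespotted compound at 10 μM final, parasite-free screening media added to match infected plates; puromycin 10 μM positive, DMSO 0.5% negative; run in parallel with 48 h PbLuc assay at 37 °C, 5% CO2; viability by CellTiter-Glo luminescence, normalized to controls.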

CCCN(CCC)c1nc(N)nc(-c2cc(Cl)ccc2OC)n1
cytotoxicity at 10 µM: 7.43%

Cc1ccc2[nH]c(CO[C@H]3CN(C(=O)C4CC4)C[C@H]3F)nc2c1
cytotoxicity at 10 µM: -11.6%

FC(F)(F)Oc1cccc(CNC[C@H]2Cn3ccnc3CO2)c1
cytotoxicity at 10 µM: 2.21%

O=C1Nc2ccccc2/C1=C1\CCCN1
cytotoxicity at 10 µM: 5.02%

CC(C)Cc1nc(OCC(=O)O)c(C#N)c2c1CCCC2
cytotoxicity at 10 µM: -6.14%

CC(C)NC(=O)NCCn1cnc(C2CCCC2)cc1=O
cytotoxicity at 10 µM: -0.373%

Cc1csc(C(=O)N2CCC(S(C)(=O)=O)CC2)c1
cytotoxicity at 10 µM: 2.7%

Cn1nc(CN2CCCC2)c2c1CN(C(=O)c1cnccn1)CC2
cytotoxicity at 10 µM: -147%

O=C1CC(C2CCCCC2)c2c(n(C3CCCC3)[nH]c2=O)N1 (centres undefined)
cytotoxicity at 10 µM: -5.01%

CCCC(=O)Nc1sc(C(=O)OCC)c(C)c1C#N
cytotoxicity at 10 µM: 8.29%

O=C(c1ccco1)N1CCOCC2(C1)CN(c1ccccc1)C(=O)CO2 (centres undefined)
cytotoxicity at 10 µM: -10.1%

O=C(C1CCOCC1)N1CCO[C@H]2[C@@H](OCc3ccncc3)CC[C@@H]21
cytotoxicity at 10 µM: 5.54%

Cc1cc(C(F)(F)F)nn1CCCNC(=O)C1CCCC1
cytotoxicity at 10 µM: -4.93%

Cc1cc2c(cc1NC(N)=O)OCO2
cytotoxicity at 10 µM: 3.13%

COc1cccc(CNCc2cccc(Cl)c2)c1O
cytotoxicity at 10 µM: 1.29%

O=C(NC1CC1)c1ccn(COc2c(Cl)cccc2Cl)n1
cytotoxicity at 10 µM: 7.36%

COc1ccc(OC)c(C(C)Nc2nc3c(C)nn(C)c3c(=O)n2C)c1 (centres undefined)
cytotoxicity at 10 µM: -15%

COc1cccc(F)c1CN1CCC(c2nc(C)cc(C)n2)C1 (centres undefined)
cytotoxicity at 10 µM: 6.83%

CN1C[C@H](c2ccccc2)[C@H]2CN(C(=O)Cc3cccc(O)c3)CC[C@H]21
cytotoxicity at 10 µM: 4.98%

COc1ccc(OC)c([C@@H]2N[C@H](c3nccs3)Cc3ccsc32)c1
cytotoxicity at 10 µM: 12.6%

Cc1cccc(CN2CCCC(c3nccs3)C2)n1 (centres undefined)
cytotoxicity at 10 µM: 8.38%

CN1C[C@@H](C(=O)N2CCCOCC2)[C@@]2(CCc3ccccc3C(=O)N2)C1
cytotoxicity at 10 µM: 8.64%

CSCC[C@H]1CN2CCC[C@H]2CN1Cc1coc2ccc(C)cc2c1=O
cytotoxicity at 10 µM: -1.04%

Cc1nccc(C2CCCCN2Cc2cccc(F)c2)n1 (centres undefined)
cytotoxicity at 10 µM: -11.6%

NC(=O)C1CN(Cc2c[nH]cn2)CCN(C2CCOCC2)C1 (centres undefined)
cytotoxicity at 10 µM: 3.83%

COc1cc(Cl)c(NC(=O)c2cc3c([nH]c2=O)CCCC3=O)cc1OC
cytotoxicity at 10 µM: -5.21%

COCc1c(Br)cccc1NC(=O)N(C)CCO
cytotoxicity at 10 µM: -9.95%

O=S(=O)(c1ccccc1N1CC(n2cccn2)C1)C(F)(F)F
cytotoxicity at 10 µM: 6.68%

CC(C)OCCC1CCCCN1S(N)(=O)=O (centres undefined)
cytotoxicity at 10 µM: 7.36%

CC(C)(C)CC(=O)NCC1CCCS1 (centres undefined)
cytotoxicity at 10 µM: 11.2%

CC(=O)N1CCN(CCNC(=O)NC(C)Cn2ccnc2)CC1 (centres undefined)
cytotoxicity at 10 µM: 5.74%

CCN(Cc1cnn(C)c1)S(=O)(=O)c1ccc(NC(C)=O)cc1
cytotoxicity at 10 µM: 3.59%

Cn1cc(C2CCCN2C(=O)COC2CCCCC2)cn1 (centres undefined)
cytotoxicity at 10 µM: -8.79%

CC(C#N)CSc1ccccc1NCC(=O)NC(C1CC1)C1CC1 (centres undefined)
cytotoxicity at 10 µM: 14.5%

COC(=O)CCNC(=O)c1cccc(C(=O)N(C)c2ccccc2)c1
cytotoxicity at 10 µM: -2.69%

CC(C)c1nnc2n1CC(CNCc1nc3ccccc3s1)CC2 (centres undefined)
cytotoxicity at 10 µM: 13%

CC(C)C(NC(=O)NCC1CC1)c1nnc2n1CCC2 (centres undefined)
cytotoxicity at 10 µM: -7.44%

COc1ncnc(N(C)C)c1NC(=O)Cc1cc(F)ccc1F
cytotoxicity at 10 µM: -2.67%

COc1ccc(NC(=O)C(C)(C)C)cc1OCc1cccnc1
cytotoxicity at 10 µM: -41.1%

Cc1cn2nc(N3CCCC3C(=O)N3CCSCC3)sc2n1 (centres undefined)
cytotoxicity at 10 µM: 10.9%

O=C(COCc1ccccc1)Nc1ccccn1
cytotoxicity at 10 µM: -27.7%

CCOCc1ccc(NC(=O)N2CCCC2c2nncn2C)cc1 (centres undefined)
cytotoxicity at 10 µM: 6.53%

CC1CCN(S(=O)(=O)N2Cc3ccccc3C[C@H]2C(N)=O)CC1
cytotoxicity at 10 µM: -6.64%

CC(C)Oc1ncccc1CNC(=O)NC(C)c1cccs1 (centres undefined)
cytotoxicity at 10 µM: -2.3%

O=C(CC1CCCO1)NCCCC(=O)Nc1ccc(Cl)cc1 (centres undefined)
cytotoxicity at 10 µM: 2.91%

CCn1cc(NC(=O)NCC2(N3CCOCC3)CCSC2)cn1 (centres undefined)
cytotoxicity at 10 µM: -17.1%

Cc1ccccc1C(=O)NCc1ccc(N2CCNC(=O)C2)c(F)c1
cytotoxicity at 10 µM: -13.8%

O=C1CC2(CCCCC2)CC(=O)N1CC(O)COCc1ccc(Cl)cc1 (centres undefined)
cytotoxicity at 10 µM: -1.04%

CCOc1cc(CN(C)CCOC)ccc1OC(F)F
cytotoxicity at 10 µM: -13.7%

Cn1cc(CN2CCc3onc(C(=O)Nc4cccnc4)c3C2)cn1
cytotoxicity at 10 µM: 4.22%

O=C(c1ccoc1)N1CC[C@@H]2[C@H]1CCC(=O)N2c1ccccc1
cytotoxicity at 10 µM: -0.362%

Cc1ccc(S(=O)(=O)N2CCC3(CC(C(=O)NCC4CC4)=NO3)C2)cc1 (centres undefined)
cytotoxicity at 10 µM: 4.35%

CN(Cc1nc(-c2cccs2)no1)Cc1nc2c(s1)CCCC2
cytotoxicity at 10 µM: 3.01%

CCc1noc(CN(C)C(=O)C2COc3ccccc3C2)n1 (centres undefined)
cytotoxicity at 10 µM: 1.3%

CCc1nnc(CN(CC)C(=O)C2CC(=O)N(C3CCCC3)C2)o1 (centres undefined)
cytotoxicity at 10 µM: -2.57%

CN(CCc1cn[nH]c1)C(=O)C(c1ccc(F)cc1)N(C)C (centres undefined)
cytotoxicity at 10 µM: -19.5%

O=C(NCCn1ccnc1C1CCOC1)c1cccnc1 (centres undefined)
cytotoxicity at 10 µM: -0.757%

Cc1ccc(F)cc1S(=O)(=O)N1C[C@@H](C)[C@@](C)(O)C1
cytotoxicity at 10 µM: -0.784%

NC(=O)c1ccnc(N2CCCC(CO)(Cc3ccc(F)cc3)C2)c1 (centres undefined)
cytotoxicity at 10 µM: 14.1%

COCC1CCCN(C(=O)c2ccc(N(C)Cc3cnn(C)c3)nc2)C1 (centres undefined)
cytotoxicity at 10 µM: -3.97%

CN(CCc1ccccc1)Cc1nc(Cc2cccc(F)c2)no1
cytotoxicity at 10 µM: 0.276%

COCCN1CCC(CN(Cc2ccncc2)C2CCC2)CC1
cytotoxicity at 10 µM: -2.33%

CCc1nccn1CCCn1ccnc1-c1[nH]cnc1C
cytotoxicity at 10 µM: 10%

Cc1cccc(C)c1OC1CN(C(=O)C2CCCN(C(=O)N(C)C)C2)C1 (centres undefined)
cytotoxicity at 10 µM: -0.545%

CCOc1ccc2[nH]c(=O)c(CN3CCC(n4cnnc4)CC3)cc2c1
cytotoxicity at 10 µM: -0.966%

Cc1nc(CNC2CC(=O)N(CCc3cccc(Cl)c3)C2)c[nH]1 (centres undefined)
cytotoxicity at 10 µM: -133%

CNC(=O)C1CCCN1c1nc(C)c2ccccc2n1 (centres undefined)
cytotoxicity at 10 µM: 10.4%

Cc1cc(C(=O)N2CCC3(CC2)CN(CCN(C)C)C(=O)O3)nc(C)n1
cytotoxicity at 10 µM: 2.92%

Cc1cccc(SC2CCN(C(=O)CCCn3cnnn3)CC2)c1
cytotoxicity at 10 µM: 0.647%

CS(=O)(=O)c1ccc(CC(=O)N2CCN3CCNC(=O)C3C2)cc1 (centres undefined)
cytotoxicity at 10 µM: -3.34%

CCC(C)N(Cc1ccncc1)C(=O)CCSC (centres undefined)
cytotoxicity at 10 µM: -0.146%

O=C(O)[C@]12CCCN(Cc3ccccn3)[C@@H]1CCN(c1cnccn1)C2
cytotoxicity at 10 µM: 2.12%

COCCn1ccnc1C1CCCN(c2cc(OC)nc(N)n2)C1 (centres undefined)
cytotoxicity at 10 µM: 11.2%

CC(=O)Nc1ccc(S(=O)(=O)Nc2c(F)cccc2F)cc1
cytotoxicity at 10 µM: 12.6%

c1ncn(Cc2nnc(C3CCN(CC4CC4)CC3)n2C2CC2)n1
cytotoxicity at 10 µM: 5.2%

COc1cccc(CCC2CCCN(C(=O)c3ccccn3)C2)c1 (centres undefined)
cytotoxicity at 10 µM: -0.237%

CC(C)Cc1cc(C(=O)N2CC(OCc3ccccc3F)C2)n(C)n1
cytotoxicity at 10 µM: 8.92%

Fc1ccccc1C(CNc1ccncn1)N1CCCC1 (centres undefined)
cytotoxicity at 10 µM: 2.84%

COc1cccc([C@@H]2CCN(Cc3cn(C)c4ccccc34)C[C@H]2O)c1
cytotoxicity at 10 µM: 14.7%

CCc1nc(N)nc(NCc2cnn3cccnc23)c1C
cytotoxicity at 10 µM: 52.5%

O=C1NCCN(C(=O)c2cn3ccsc3n2)C1c1cccc(F)c1 (centres undefined)
cytotoxicity at 10 µM: -5.18%

Cc1csc2c(N3CCC(NCCCc4ccncc4)CC3)ncnc12
cytotoxicity at 10 µM: -1.54%

Clc1ccccc1C1(c2ccnc(CC3CC3)n2)CCNCC1
cytotoxicity at 10 µM: -10.3%

CN(C)Cc1ccc(C2CCCCN2C(=O)c2cccc(CO)n2)cc1 (centres undefined)
cytotoxicity at 10 µM: -16.9%

O=C(O)C1(Cc2ccccc2Cl)CCN(c2ncccc2F)CC1
cytotoxicity at 10 µM: -12.3%

O=C(NC[C@@H]1CCCN1)c1cc(COc2cccc(C(F)(F)F)c2)[nH]n1
cytotoxicity at 10 µM: -8.31%

CC(C)(C)c1cc(CN2CC[C@@H](NC(=O)c3cccnc3)[C@H](O)C2)n[nH]1
cytotoxicity at 10 µM: -13.2%

CC(=O)NCCc1cc(N2CCN(C(C)=O)CC2)nc(C2CC2)n1
cytotoxicity at 10 µM: 2.24%

CN1CCOC(CN(C(=O)CCc2ccco2)c2nccs2)C1 (centres undefined)
cytotoxicity at 10 µM: -16.1%

Cc1nnc2n1CCN(CCS(=O)(=O)c1ccc(Cl)cc1)C2
cytotoxicity at 10 µM: -4.53%

CCc1nc(CN2CCCN(C(=O)CC(C)OC)CC2)cs1 (centres undefined)
cytotoxicity at 10 µM: -24.7%

O=C(CCOc1ccc(Br)cc1)N1CCN(c2cnccn2)CC1
cytotoxicity at 10 µM: 0.207%

CC(C(N)=O)N(C)CCCc1cc(-c2ccccc2)no1 (centres undefined)
cytotoxicity at 10 µM: -5.01%

O=C(NCCOc1ccc(Cl)cc1)N1CCS(=O)(=O)CC1
cytotoxicity at 10 µM: 0.89%

COc1ccc(COCC(O)CNC(=O)c2cnc(C)cn2)cc1 (centres undefined)
cytotoxicity at 10 µM: -2%

Cc1csc(CNC(=O)NCCc2ccc3c(c2)OCCO3)n1
cytotoxicity at 10 µM: 4.74%

CCc1cc2cc(OC)c(OC)cc2nc1SCCN1CCCCC1
cytotoxicity at 10 µM: -4.82%

COc1ccccc1CN(CCCn1ccnc1)CC1CCOC1 (centres undefined)
cytotoxicity at 10 µM: 11%

O=C(Nc1cnccn1)[C@@H]1CC[C@@H]2[C@@H](CCN2Cc2nccs2)O1
cytotoxicity at 10 µM: -136%

CC[C@H]1N(C)CCC[C@]12CCC(=O)N2Cc1ccncc1
cytotoxicity at 10 µM: 7.99%

Cc1cccc(CN2C[C@@H]3CN(C(=O)c4cnccn4)C[C@@H]3C2=O)n1
cytotoxicity at 10 µM: 3.14%

CS(=O)(=O)NC[C@H]1OC[C@@H]2CCN(CCc3ccccc3)C[C@@H]21
cytotoxicity at 10 µM: -4.67%

O=S(=O)(N1CCCC1)N1C[C@@H](c2cccc(F)c2)[C@@H]2NCCCCC[C@H]21
cytotoxicity at 10 µM: -25%

COc1cccc(CN2CCC3(CCN(C(=O)[C@H]4CCCO4)CC3)C2)c1
cytotoxicity at 10 µM: 6.57%

COCCN1C[C@@H]2[C@@H](OC)CCN(Cc3cccc(C)n3)[C@@H]2C1
cytotoxicity at 10 µM: -9.41%

CN(Cc1ccco1)C1CCC12CCN(C(=O)C1CCOCC1)CC2 (centres undefined)
cytotoxicity at 10 µM: -2.92%

O=C1CN(C(=O)C2CCC3(CC2)CNC(=O)c2ccccc2O3)CCN1 (centres undefined)
cytotoxicity at 10 µM: -11.6%

CN(C)C(=O)NCc1cc2n(n1)CCN(CC1[C@H]3CNC[C@@H]13)C2 (some centres undefined)
cytotoxicity at 10 µM: -27.7%

O=C(NCC1CC1)[C@H]1C[C@H]2CN(S(=O)(=O)Cc3ccccc3)C[C@@H]1O2
cytotoxicity at 10 µM: 7.56%
